According to ChEMBL document CHEMBL4014272, “Design, synthesis, biological evaluation, molecular docking and QSAR studies of 2,4-dimethylacridones as anticancer agents” (Eur J Med Chem, 2017):

Legend:
NCI/ADR-RES = assay: Growth inhibition of human MCF7/ADR cells after 48 hrs by SRB assay; format: functional, cell-based
How it was run: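 Doxorubicin-selected MCF-7/ADR cells maintained under doxorubicin, grown in RPMI 1640 with glutamine and 10% fetal calf serum, 37 °C, 5% CO2. Log-phase cells plated, attached 24 h, exposed to varying compound concentrations for 48 h; ethanol vehicle controls. Survival by SRB absorbance versus control; triplicate readings averaged for IC50.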

MCF7 = assay: Growth inhibition of human MCF7 cells after 48 hrs by SRB assay; format: functional, cell-based; settings: MCF7, 48 h
How it was run: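 MCF-7 cells in RPMI 1640 with glutamine and 10% fetal calf serum, 37 °C, 5% CO2. Log-phase cells plated, attached 24 h, then exposed to varying compound concentrations for 48 h; ethanol vehicle controls. Survival by SRB, absorbance 540 nm versus control; each dilution in triplicate, IC50 from mean of triplicates.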

ABCB1 (P-glycoprotein) = ABCB1 (P-glycoprotein) (Homo sapiens, UniProt P08183); assay: Displacement of [3H]-azidopine from ABCB1 in human KBV1 cell membranes at IC50 incubated for 20 mins in dark followed by irradiation of UV-light measured after 20 mins by SDS-PAGE based autoradiography relative to control; settings: probe [3H]-azidopine
ABCB1 (P-glycoprotein), sequence (P08183 whole entry): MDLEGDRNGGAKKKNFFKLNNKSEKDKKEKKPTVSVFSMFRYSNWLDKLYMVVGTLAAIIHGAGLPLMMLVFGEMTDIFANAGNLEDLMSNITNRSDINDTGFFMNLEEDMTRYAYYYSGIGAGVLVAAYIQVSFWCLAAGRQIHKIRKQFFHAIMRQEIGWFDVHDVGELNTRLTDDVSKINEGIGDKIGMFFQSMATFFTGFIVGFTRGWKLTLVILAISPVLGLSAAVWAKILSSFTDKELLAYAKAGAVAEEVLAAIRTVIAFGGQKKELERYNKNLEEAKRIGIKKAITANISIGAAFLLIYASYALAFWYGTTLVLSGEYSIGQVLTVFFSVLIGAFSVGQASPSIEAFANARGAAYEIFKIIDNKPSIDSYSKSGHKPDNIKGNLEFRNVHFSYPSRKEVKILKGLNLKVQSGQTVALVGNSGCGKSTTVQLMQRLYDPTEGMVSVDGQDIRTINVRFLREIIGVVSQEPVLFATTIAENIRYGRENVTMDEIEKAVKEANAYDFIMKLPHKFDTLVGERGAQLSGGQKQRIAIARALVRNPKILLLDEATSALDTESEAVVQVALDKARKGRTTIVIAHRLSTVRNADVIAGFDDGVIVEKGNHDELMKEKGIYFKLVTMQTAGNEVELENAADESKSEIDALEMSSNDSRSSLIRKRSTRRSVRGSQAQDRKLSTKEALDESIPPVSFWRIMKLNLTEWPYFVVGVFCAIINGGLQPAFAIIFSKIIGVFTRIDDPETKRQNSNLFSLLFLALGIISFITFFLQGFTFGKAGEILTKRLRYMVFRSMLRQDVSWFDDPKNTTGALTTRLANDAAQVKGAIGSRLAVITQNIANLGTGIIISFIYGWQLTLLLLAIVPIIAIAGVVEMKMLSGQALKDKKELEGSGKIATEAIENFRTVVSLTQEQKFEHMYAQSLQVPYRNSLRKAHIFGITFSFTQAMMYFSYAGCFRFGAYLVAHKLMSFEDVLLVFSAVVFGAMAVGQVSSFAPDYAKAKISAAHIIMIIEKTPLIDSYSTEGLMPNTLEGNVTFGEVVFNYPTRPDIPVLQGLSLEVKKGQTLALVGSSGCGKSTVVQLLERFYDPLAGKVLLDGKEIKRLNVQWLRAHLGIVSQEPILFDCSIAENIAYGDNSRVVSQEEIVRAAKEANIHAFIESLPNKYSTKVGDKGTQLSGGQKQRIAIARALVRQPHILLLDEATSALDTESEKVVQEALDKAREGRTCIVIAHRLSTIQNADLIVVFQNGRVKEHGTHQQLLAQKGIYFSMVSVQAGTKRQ

[1] = target: ATP-dependent translocase ABCB1 (Homo sapiens, UniProt P08183); assay: Inhibition of ABCB1 in human MCF7/ADR cells assessed as potentiation of vinblastine-induced cytotoxicity at IC10 after 7 days by SRB assay relative to vinblastine alone; format: cell-based; settings: 168 h
ATP-dependent translocase ABCB1, sequence (P08183 whole entry): as above
How it was run: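 Doxorubicin-maintained MCF-7/ADR cells given vinblastine (0-100 nM, continuous 7 days per results text; methods state 0-15 nM for 48 h) alone or with modulator at its IC10. Survival by SRB versus ethanol vehicle control; vinblastine IC50 with modulator compared to vinblastine alone; triplicates averaged.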

| SMILES | IC50 (NCI/ADR-RES) [µM] | IC50 (MCF7) [µM] | inhibition at 20 min (ABCB1 (P-glycoprotein)) [%] | inhibition (INH) [1] | fold change (FC) [1] |
| --- | --- | --- | --- | --- | --- |
| Cc1cc(C)c2c(c1)c(=O)c1ccccc1n2CCCCN1CCOCC1 | 21.8 | 20 | 36 | Active |  |
| CCN(CC)CCCCn1c2ccccc2c(=O)c2cc(C)cc(C)c21 | 9.1 | 8.3 | 54 | Active |  |
| Cc1cc(C)c2[nH]c3ccccc3c(=O)c2c1 | 82.1 | 79 | 33 |  | 1.4 |
| Cc1cc(C)c2c(c1)c(=O)c1ccccc1n2CCCN1CCCCC1 | 61.7 | 58 | 34 |  | 7.17 |
| COc1ccc(CCN(C)CCCC(C#N)(c2ccc(OC)c(OC)c2)C(C)C)cc1OC (stereo unspecified) [VERAPAMIL] |  |  | 61 |  |  |
| Cc1cc(C)c2c(c1)c(=O)c1ccccc1n2CCCCl |  |  | 28 |  |  |
| COc1cccc2c1C(=O)c1c(O)c3c(c(O)c1C2=O)C[C@@](O)(C(C)=O)C[C@@H]3O[C@H]1C[C@H](N)[C@H](O)[C@H](C)O1 [DAUNORUBICIN] | 7.12 |  |  |  |  |
| Cc1cc(C)c2c(c1)c(=O)c1ccccc1n2CCCN1CCN(C)CC1 | 53.5 | 50.2 | 46 |  | 4.75 |
| Cc1cc(C)c2c(c1)c(=O)c1ccccc1n2CCCCCl |  |  | 36 |  |  |
| Cc1cc(C)c2c(c1)c(=O)c1ccccc1n2CCCN1CCOCC1 | 65.3 | 59.2 | 26 |  | 6.4 |
| Cc1cc(C)c2c(c1)c(=O)c1ccccc1n2CCCN(CCO)CCO | 22.8 | 19.1 | 40 |  | 9.7 |
| Cc1cc(C)c2c(c1)c(=O)c1ccccc1n2CCCCN1CCN(C)CC1 | 16.2 | 14.5 | 43 |  |  |
| CC[C@]1(O)C[C@@H]2CN(CCc3c([nH]c4ccccc34)[C@@](C(=O)OC)(c3cc4c(cc3OC)N(C)[C@H]3[C@@](O)(C(=O)OC)[C@H](OC(C)=O)[C@]5(CC)C=CCN6CC[C@]43[C@@H]65)C2)C1 [VINBLASTINE] | 0.0106 to 0.0693 | 0.003 to 0.0032 |  |  |  |
| Cc1cc(C)c2c(c1)c(=O)c1ccccc1n2CCCCN1CCN(CCO)CC1 | 2.56 | 2 | 58 | Active |  |
| Cc1cc(C)c2c(c1)c(=O)c1ccccc1n2CCCCN1CCCCC1 | 36.3 | 30.1 | 42 |  |  |
| Cc1cc(C)c2c(c1)c(=O)c1ccccc1n2CCCN1CCN(CCO)CC1 | 15.1 | 12 | 52 |  | 16.74 |
| Cc1cc(C)c2c(c1)c(=O)c1ccccc1n2CCCCN(CCO)CCO | 5.21 | 4 | 55 | Active |  |
| CCN(CC)CCCn1c2ccccc2c(=O)c2cc(C)cc(C)c21 | 34.2 | 29.1 | 36 |  | 10.48 |
